Data taken from ChEMBL document CHEMBL5058577, “EUbOPEN Chemogenomics Library 2 (Multiplex)” (2022).

Tested on: HEK-293T
Test: Multiplex assay against HEK293T
Type: toxicity, cell-based
Conditions: human
In short: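 Live cells carried four stains from seeding: Hoechst33342, BioTracker Green Microtubule Cytoskeleton Dye, MitoTracker Red and Annexin V Alexa Fluor 680. They were imaged on a CQ1 microscope at 37°C and 5% CO2 after compound addition. Using CellPathfinder machine-learning gating, cells were split into Hoechst high-intensity objects or normal cells, normal cells into healthy, pyknosed or fragmented nuclei, and pyknosed cells into mitotic or apoptotic; tubulin, mitochondrial-mass and membrane-permeability phenotypes are per cents of healthy-nucleus cells.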

[1] = 12 h, 1 µM, compound concentration 1 uM, replicate 1
[2] = 12 h, 1 µM, compound concentration 1 uM, replicate 2
[3] = 12 h, 10 µM, compound concentration 10 uM, replicate 1
[4] = 12 h, 10 µM, compound concentration 10 uM, replicate 2
[5] = 24 h, 1 µM, compound concentration 1 uM, replicate 1
[6] = 24 h, 1 µM, compound concentration 1 uM, replicate 2
[7] = 24 h, 10 µM, compound concentration 10 uM, replicate 1
[8] = 24 h, 10 µM, compound concentration 10 uM, replicate 2
[9] = 48 h, 1 µM, compound concentration 1 uM, replicate 1
[10] = 48 h, 1 µM, compound concentration 1 uM, replicate 2
[11] = 48 h, 10 µM, compound concentration 10 uM, replicate 1
[12] = 48 h, 10 µM, compound concentration 10 uM, replicate 2

With `N[C@@]1(C(=O)O)CO[C@H]2[C@H](C(=O)O)[C@H]21` [LY-379268] the “Population Apoptotic (%)” value [1] was 40%, the “Population Fragmented Nuclei (%)” value [1] was 6% and the “Population Healthy Nuclei (%)” value [1] was 81%. For the same compound, the “Population Hoechst High Intensity Objects (%)” value [1] was 5%, the “Population Membrane Permeable-Phenotype (%)” value [1] was 0% and the “Population Mitochondria Different-Phenotype (%)” value [1] was 38%. For the same compound, the “Population Mitotic Cells (%)” value [1] was 60%, the “Population Normal (%)” value [1] was 94% and the “Population Pyknosed Nuclei (%)” value [1] was 12%. For the same compound, the “Population Tubulin-Different-Phenotype (%)” value [1] was 26%, the “Total Cell Count” value [1] was 396 and the “Population Apoptotic (%)” value [2] was 42%. The “Population Healthy Nuclei (%)” value [2] was 80%, the “Population Hoechst High Intensity Objects (%)” value [2] was 10% and the “Population Membrane Permeable-Phenotype (%)” value [2] was 1%. The “Population Mitochondria Different-Phenotype (%)” value [2] was 57%, the “Population Mitotic Cells (%)” value [2] was 57% and the “Population Normal (%)” value [2] was 89%. The “Population Tubulin-Different-Phenotype (%)” value [2] was 18%, the “Total Cell Count” value [2] was 411 and the “Population Apoptotic (%)” value [3] was 27%. For the same compound, the “Population Fragmented Nuclei (%)” value [3] was 10%, the “Population Healthy Nuclei (%)” value [3] was 78% and the “Population Hoechst High Intensity Objects (%)” value [3] was 8%. For the same compound, the “Population Membrane Permeable-Phenotype (%)” value [3] was 0%, the “Population Mitochondria Different-Phenotype (%)” value [3] was 33% and the “Population Mitotic Cells (%)” value [3] was 72%. For the same compound, the “Population Normal (%)” value [3] was 91%, the “Population Pyknosed Nuclei (%)” value [3] was 10% and the “Population Tubulin-Different-Phenotype (%)” value [3] was 31%. For the same compound, the “Total Cell Count” value [3] was 437, the “Population Apoptotic (%)” value [4] was 52% and the “Population Fragmented Nuclei (%)” value [4] was 8%. For the same compound, the “Population Healthy Nuclei (%)” value [4] was 79%, the “Population Hoechst High Intensity Objects (%)” value [4] was 7% and the “Population Mitochondria Different-Phenotype (%)” value [4] was 51%. For the same compound, the “Population Mitotic Cells (%)” value [4] was 47%, the “Population Normal (%)” value [4] was 92% and the “Population Pyknosed Nuclei (%)” value [4] was 12%. The “Population Tubulin-Different-Phenotype (%)” value [4] was 18%, the “Total Cell Count” value [4] was 380 and the “Population Apoptotic (%)” value [5] was 30%. For the same compound, the “Population Fragmented Nuclei (%)” value [5] was 8%, the “Population Healthy Nuclei (%)” value [5] was 79% and the “Population Hoechst High Intensity Objects (%)” value [5] was 2%. The “Population Membrane Permeable-Phenotype (%)” value [5] was 0%, the “Population Mitochondria Different-Phenotype (%)” value [5] was 21% and the “Population Mitotic Cells (%)” value [5] was 70%. For the same compound, the “Population Normal (%)” value [5] was 97%, the “Population Pyknosed Nuclei (%)” value [5] was 11% and the “Population Tubulin-Different-Phenotype (%)” value [5] was 20%. The “Total Cell Count” value [5] was 517, the “Population Apoptotic (%)” value [6] was 29% and the “Population Fragmented Nuclei (%)” value [6] was 7%. For the same compound, the “Population Healthy Nuclei (%)” value [6] was 83%, the “Population Hoechst High Intensity Objects (%)” value [6] was 7% and the “Population Mitochondria Different-Phenotype (%)” value [6] was 31%. The “Population Normal (%)” value [6] was 92%, the “Population Pyknosed Nuclei (%)” value [6] was 9% and the “Population Tubulin-Different-Phenotype (%)” value [6] was 13%. The “Total Cell Count” value [6] was 481, the “Population Apoptotic (%)” value [7] was 36% and the “Population Fragmented Nuclei (%)” value [7] was 10%. The “Population Healthy Nuclei (%)” value [7] was 79%, the “Population Hoechst High Intensity Objects (%)” value [7] was 6% and the “Population Membrane Permeable-Phenotype (%)” value [7] was 0%. For the same compound, the “Population Mitochondria Different-Phenotype (%)” value [7] was 24%, the “Population Mitotic Cells (%)” value [7] was 63% and the “Population Normal (%)” value [7] was 93%. The “Population Pyknosed Nuclei (%)” value [7] was 9%, the “Population Tubulin-Different-Phenotype (%)” value [7] was 15% and the “Total Cell Count” value [7] was 551. The “Population Apoptotic (%)” value [8] was 43%, the “Population Fragmented Nuclei (%)” value [8] was 8% and the “Population Healthy Nuclei (%)” value [8] was 82%. For the same compound, the “Population Hoechst High Intensity Objects (%)” value [8] was 8%, the “Population Mitochondria Different-Phenotype (%)” value [8] was 39% and the “Population Mitotic Cells (%)” value [8] was 56%. The “Population Normal (%)” value [8] was 91%, the “Total Cell Count” value [8] was 470 and the “Population Apoptotic (%)” value [9] was 26%. For the same compound, the “Population Fragmented Nuclei (%)” value [9] was 13%, the “Population Healthy Nuclei (%)” value [9] was 79% and the “Population Hoechst High Intensity Objects (%)” value [9] was 3%. The “Population Membrane Permeable-Phenotype (%)” value [9] was 1%, the “Population Mitochondria Different-Phenotype (%)” value [9] was 15% and the “Population Mitotic Cells (%)” value [9] was 73%. The “Population Normal (%)” value [9] was 97%, the “Population Pyknosed Nuclei (%)” value [9] was 6% and the “Population Tubulin-Different-Phenotype (%)” value [9] was 9%. The “Total Cell Count” value [9] was 866, the “Population Apoptotic (%)” value [10] was 33% and the “Population Fragmented Nuclei (%)” value [10] was 10%. For the same compound, the “Population Healthy Nuclei (%)” value [10] was 81%, the “Population Hoechst High Intensity Objects (%)” value [10] was 7% and the “Population Membrane Permeable-Phenotype (%)” value [10] was 0%. The “Population Mitochondria Different-Phenotype (%)” value [10] was 22%, the “Population Mitotic Cells (%)” value [10] was 66% and the “Population Normal (%)” value [10] was 92%. The “Population Pyknosed Nuclei (%)” value [10] was 7%, the “Population Tubulin-Different-Phenotype (%)” value [10] was 14% and the “Total Cell Count” value [10] was 611. The “Population Apoptotic (%)” value [11] was 24%, the “Population Fragmented Nuclei (%)” value [11] was 16% and the “Population Healthy Nuclei (%)” value [11] was 75%. For the same compound, the “Population Hoechst High Intensity Objects (%)” value [11] was 4%, the “Population Membrane Permeable-Phenotype (%)” value [11] was 1% and the “Population Mitochondria Different-Phenotype (%)” value [11] was 18%. For the same compound, the “Population Mitotic Cells (%)” value [11] was 75%, the “Population Normal (%)” value [11] was 95% and the “Population Pyknosed Nuclei (%)” value [11] was 7%. For the same compound, the “Population Tubulin-Different-Phenotype (%)” value [11] was 10%, the “Total Cell Count” value [11] was 781 and the “Population Apoptotic (%)” value [12] was 25%. The “Population Fragmented Nuclei (%)” value [12] was 11%, the “Population Healthy Nuclei (%)” value [12] was 80% and the “Population Membrane Permeable-Phenotype (%)” value [12] was 0%. The “Population Mitochondria Different-Phenotype (%)” value [12] was 19%, the “Population Tubulin-Different-Phenotype (%)” value [12] was 9% and the “Total Cell Count” value [12] was 689.
